What was measured:
[1] = biological target: T1, 3-hydroxy-3-methylglutaryl-coenzyme A reductase (Sus scrofa, UniProt Q1W675); test: Inhibition of pig liver microsomes HMG-CoA reductase incubated for 5 mins in using HMG-CoA and NADPH by colorimetric method
T1 sequence (Q1W675 whole entry): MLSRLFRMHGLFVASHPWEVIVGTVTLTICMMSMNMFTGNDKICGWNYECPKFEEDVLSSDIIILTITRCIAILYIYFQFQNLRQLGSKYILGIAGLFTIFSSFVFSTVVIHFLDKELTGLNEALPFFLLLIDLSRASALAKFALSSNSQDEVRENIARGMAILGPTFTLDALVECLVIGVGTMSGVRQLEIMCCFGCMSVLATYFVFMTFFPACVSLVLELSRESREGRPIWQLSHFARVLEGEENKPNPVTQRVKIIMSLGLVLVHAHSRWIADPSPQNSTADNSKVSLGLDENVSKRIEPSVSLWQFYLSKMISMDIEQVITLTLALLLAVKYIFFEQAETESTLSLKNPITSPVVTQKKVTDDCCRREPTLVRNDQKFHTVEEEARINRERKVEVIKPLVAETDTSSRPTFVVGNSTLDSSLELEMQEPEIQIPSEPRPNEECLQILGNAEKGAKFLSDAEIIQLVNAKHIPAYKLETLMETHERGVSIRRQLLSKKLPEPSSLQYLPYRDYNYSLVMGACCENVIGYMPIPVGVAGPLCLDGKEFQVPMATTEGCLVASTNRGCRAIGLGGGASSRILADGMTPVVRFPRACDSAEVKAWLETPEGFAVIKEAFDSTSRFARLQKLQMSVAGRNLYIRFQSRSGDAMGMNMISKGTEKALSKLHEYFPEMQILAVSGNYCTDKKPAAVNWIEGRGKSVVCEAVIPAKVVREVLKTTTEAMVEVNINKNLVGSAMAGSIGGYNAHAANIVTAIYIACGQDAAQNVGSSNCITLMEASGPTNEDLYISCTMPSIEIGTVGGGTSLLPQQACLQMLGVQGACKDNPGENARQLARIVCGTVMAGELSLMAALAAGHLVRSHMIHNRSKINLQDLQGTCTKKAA
Summary of the method: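 Pig liver microsomal HMG-CoA reductase at about 4 U/mL final, with compound at 2.5–80 μM final and 200 μM HMG-CoA. Buffer was 0.1 mol/L potassium phosphate pH 7.0 with EDTA, dithiothreitol and BSA. After 5 min at 37 °C, 100 μM NADPH was added for 15 min at 37 °C. Absorbance was read at 340 nm, with percent inhibition from blank-corrected OD.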

[2] = Inhibition of Baker's yeast alpha-glucosidase; set-up: species or system Saccharomyces cerevisiae
Summary of the method: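 Baker's yeast α-glucosidase assay read by absorbance at 405 nm. Control wells got phosphate buffer instead of compound, and blanks got buffer instead of enzyme. Percent inhibition was calculated from blank-corrected OD of test versus control wells.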

[3] = test system: K562; test: Cytotoxicity against human K562 cells by MTT method; assay type: functional, cell-based
[4] = test system: PC-3; test: Cytotoxicity against human PC3 cells by MTT method; assay type: functional, cell-based

| Structure (SMILES) | IC50 [1] | IC50 [2] | IC50 ([3]; Homo sapiens, K562) | IC50 ([4]; Homo sapiens, PC-3) | IC50 ([3]; k562) | IC50 ([4]; pc-3) |
| --- | --- | --- | --- | --- | --- | --- |
| C/C(=C\CC[C@@H](C)[C@H]1CC[C@@]2(C)C3=C(CC[C@]12C)[C@@]1(C)CCC(=O)C(C)(C)[C@@H]1CC3=O)CO [GANODERONE A] | > 100 µM | 13.7 µM | 27.7 µM | 28.5 µM | – | – |
| C/C(=C/CC[C@@H](C)[C@H]1CC[C@@]2(C)C3=C(CC[C@]12C)[C@@]1(C)CCC(=O)C(C)(C)[C@@H]1CC3=O)C(=O)O (stereo in doubt; 18) [GANODERIC ACID DM] | 9.5 µM | > 50 µM | – | 81.6 µM | 18.8 µM | – |
| C/C(=C/CC[C@@H](C)[C@H]1CC[C@@]2(C)C3=CC[C@H]4C(C)(C)C(=O)CC[C@]4(C)C3=CC[C@]12C)C(=O)O [GANODERIC ACID S] | 12.5 µM | > 50 µM | 65.2 µM | 75.2 µM | – | – |
| COc1cccc2c1C(=O)c1c(O)c3c(c(O)c1C2=O)C[C@@](O)(C(=O)CO)C[C@@H]3O[C@H]1C[C@H](N)[C@H](O)[C@H](C)O1 [DOXORUBICIN] | – | – | – | 2 µM | – | – |
| C[C@H](CC[C@H](O)[C@](C)(O)CO)[C@H]1CC[C@@]2(C)C3=CC[C@H]4C(C)(C)C(=O)CC[C@]4(C)C3=CC[C@]12C [GANODERMANONTRIOL] | 16.8 µM | > 50 µM | 80.9 µM | 106 µM | – | – |
| C/C(=C\CC[C@@H](C)[C@H]1CC[C@@]2(C)C3=CC[C@H]4C(C)(C)[C@@H](O)CC[C@]4(C)C3=CC[C@]12C)C(=O)O [GANODERIC ACID Y] | 8.6 µM | > 50 µM | 17.5 µM | 180 µM | – | – |
| CC(C)c1c(C(=O)Nc2ccccc2)c(-c2ccccc2)c(-c2ccc(F)cc2)n1CC[C@@H](O)C[C@@H](O)CC(=O)O [ATORVASTATIN] | 32.1 µM | – | – | – | – | – |
| C[C@H](CCC=C(CO)CO)[C@H]1CC[C@@]2(C)C3=CC[C@H]4C(C)(C)C(=O)CC[C@]4(C)C3=CC[C@]12C [GANODERIOL F] | > 100 µM | > 50 µM | 54.9 µM | 79.5 µM | – | – |
| CC(=O)O[C@H]1C(=O)[C@@]2(C)[C@H]([C@H](OC(=O)c3ccccc3)[C@]3(O)C[C@H](OC(=O)[C@H](O)[C@@H](NC(=O)c4ccccc4)c4ccccc4)C(C)=C1C3(C)C)[C@]1(OC(C)=O)CO[C@@H]1C[C@@H]2O [PACLITAXEL] | – | – | 0.9 µM | – | – | – |
| C[C@H]1O[C@H](O[C@H]2[C@H](O)[C@@H](O)[C@@H](O[C@H]3[C@H](O)[C@@H](O)C(O)O[C@@H]3CO)O[C@@H]2CO)[C@H](O)[C@@H](O)[C@@H]1N[C@H]1C=C(CO)[C@@H](O)[C@H](O)[C@H]1O (stereo partly specified) [ACARBOSE] | – | 273 µM | – | – | – | – |
| C/C(=C/CC[C@@H](C)[C@H]1CC[C@@]2(C)C3=C(CC[C@]12C)[C@@]1(C)CCC(=O)C(C)(C)[C@@H]1CC3=O)C(=O)O (stereo in doubt; 21) [GANODERIC ACID DM] | 56.1 µM | – | – | – | 55.4 µM | 149 µM |

Further lines, with some results ahead:

| IC50 [1] | IC50 [2] | Structure (SMILES) | IC50 ([3]; Homo sapiens, K562) | IC50 ([4]; Homo sapiens, PC-3) | IC50 ([3]; k562) | IC50 ([4]; pc-3) |
| --- | --- | --- | --- | --- | --- | --- |
| > 100 µM | > 50 µM | C/C(=C/CC[C@@H](C)[C@H]1CC[C@@]2(C)C3=C(C(O)C[C@]12C)[C@@]1(C)CCC(=O)C(C)(C)[C@@H]1CC3=O)C(=O)O (stereo partly specified) | > 200 µM | > 200 µM | – | – |
| 13.3 µM | > 50 µM | C/C(=C\CC[C@@H](C)[C@H]1CC(=O)[C@@]2(C)C3=C(C(=O)C[C@]12C)[C@@]1(C)CCC(=O)[C@@](C)(COC(=O)C[C@@](C)(O)CC(=O)O)[C@@H]1CC3=O)C(=O)O | 14.4 µM | > 200 µM | – | – |
| 12.6 µM | > 50 µM | C[C@H](CCC=C(CO)CO)[C@H]1CC[C@@]2(C)C3=C(CC[C@]12C)[C@@]1(C)CCC(=O)C(C)(C)[C@@H]1CC3=O | 41.6 µM | > 200 µM | – | – |
| > 100 µM | 12.7 µM | C/C(=C\CC[C@@H](C)[C@H]1CC(=O)[C@@]2(C)C3=C(C(=O)[C@H](O)[C@]12C)[C@@]1(C)CCC(=O)[C@@](C)(CO)[C@@H]1C[C@@H]3O)C(=O)O | > 200 µM | > 200 µM | – | – |
| 66.9 µM | > 50 µM | C/C(=C\CC[C@@H](C)[C@H]1CC[C@@]2(C)C3=C(C(=O)[C@H](O)[C@]12C)[C@@]1(C)CCC(=O)[C@@](C)(CO)[C@@H]1C[C@@H]3O)C(=O)O | 19.7 µM | > 200 µM | – | – |
| > 100 µM | > 50 µM | C[C@H](CCC=C(CO)CO)[C@H]1CC[C@@]2(C)C3=C(C(=O)C[C@]12C)[C@@]1(C)CCC(=O)C(C)(C)[C@@H]1C[C@@H]3O | 11.4 µM | 132 µM | – | – |
| 10.7 µM | > 50 µM | C/C(=C\CC[C@@H](C)[C@H]1CC(=O)[C@@]2(C)C3=C(C(=O)[C@H](O)[C@]12C)[C@@]1(C)CCC(=O)[C@@](C)(COC(=O)C[C@@](C)(O)CC(=O)O)[C@@H]1CC3=O)C(=O)O | 22.6 µM | > 200 µM | – | – |
| 97.5 µM | > 50 µM | CC(=O)O[C@H]1C(=O)C2=C([C@@H](O)C[C@H]3[C@](C)(CO)C(=O)CC[C@]23C)[C@]2(C)C(=O)C[C@H]([C@H](C)CC/C=C(\C)C(=O)O)[C@@]12C | 147 µM | 88.3 µM | – | – |
| 32.9 µM | > 50 µM | C[C@H](CCC=C(CO)CO)[C@H]1CC[C@@]2(C)C3=C(C(=O)C[C@]12C)[C@@]1(C)CCC(=O)C(C)(C)[C@@H]1CC3=O | 115 µM | 24.2 µM | – | – |
| 20.5 µM | > 50 µM | CC(=O)O[C@H]1C(=O)C2=C(C(=O)C[C@H]3[C@](C)(CO)C(=O)CC[C@]23C)[C@]2(C)C(=O)C[C@H]([C@H](C)CC/C=C(\C)C(=O)O)[C@@]12C | 18.2 µM | > 200 µM | – | – |
| > 100 µM | > 50 µM | C[C@H](CCC=C(CO)CO)[C@H]1C[C@@H](O)[C@@]2(C)C3=C(C(=O)C[C@]12C)[C@@]1(C)CCC(=O)C(C)(C)[C@@H]1CC3 | > 200 µM | > 200 µM | – | – |
| > 100 µM | > 50 µM | C[C@H](CCC=C(CO)CO)[C@H]1C[C@@H](O)[C@@]2(C)C3=CC[C@H]4C(C)(C)C(=O)CC[C@]4(C)C3=CC[C@]12C | 76.6 µM | 103 µM | – | – |
| 17.1 µM | > 50 µM | C/C(=C\CC[C@@H](C)[C@H]1CC[C@@]2(C)C3=C(C(=O)C[C@]12C)[C@@]1(C)CCC(=O)[C@@](C)(CO)[C@@H]1C[C@@H]3O)C(=O)O | 17.8 µM | > 200 µM | – | – |
| 26.4 µM | > 50 µM | CC(=O)O[C@H]1C(=O)C2=C([C@@H](O)C[C@H]3[C@](C)(COC(=O)C[C@@](C)(O)CC(=O)O)C(=O)CC[C@]23C)[C@]2(C)C(=O)C[C@H]([C@H](C)CC/C=C(\C)C(=O)O)[C@@]12C | 12.3 µM | 110 µM | – | – |
| 26.6 µM | > 50 µM | CC(=O)O[C@H]1C(=O)C2=C([C@@H](O)C[C@H]3[C@](C)(CO)C(=O)CC[C@]23C)[C@]2(C)CC[C@H]([C@H](C)CC/C=C(\C)C(=O)O)[C@@]12C | > 200 µM | > 200 µM | – | – |

Source: ChEMBL document CHEMBL3593234, “Lanostane Triterpenes from the Tibetan Medicinal Mushroom Ganoderma leucocontextum and Their Inhibitory Effects on HMG-CoA Reductase and α-Glucosidase” (J Nat Prod, 2015)
